The structures appear in SMILES notation. Activity calls are given as the source filed them. No cut-off for these calls is given here.

In general, IC50 refers to the concentration at which inhibition is half-maximal. The low end stands for higher potency, the high end for lower potency.

In one assay the test system is MIA PaCa-2. Put plainly: Antiproliferative activity against human MIAPaCa2 cells after 72 hrs by MTT assay. It counts as functional, cell-based. The settings on record: MIA PaCa-2, 72 h. In short, it runs like this:
(§1)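 Monolayers in DMEM with 10% FBS, 2 mM L-glutamine, penicillin/streptomycin, 37 °C, 5% CO2. Seeded at 3 × 10³ to 6 × 10³ cells/well on day 0. Agents added the next day in five 10-fold dilutions (10^-8–10^-4 mol/L), with a DMSO solvent control (max 0.25%). MTT read at 570 nm after 72 h. Quadruplicate points, three experiments. IC50 is the concentration giving 50% growth inhibition.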

Assay [1] can be described thus: Antiproliferative activity against human WI38 cells after 72 hrs by MTT assay. It counts as cell-based. Particulars: WI-38, 72 h. The method, boiled down: as §1
For orientation: Formazan colour is commonly taken as a measure of viable cells.

For a further assay, the system named is MCF7. Put plainly: Antiproliferative activity against human MCF7 cells after 72 hrs by MTT assay. It counts as functional, cell-based. Particulars: MCF7, 72 h. The method, boiled down: as §1
For another assay, the system named is HeLa. Put plainly: Antiproliferative activity against human HeLa cells after 72 hrs by MTT assay. It counts as functional, cell-based. In short, it runs like this:
as §1

Another assay deals with SW-620. Put plainly: Antiproliferative activity against human SW620 cells after 72 hrs by MTT assay. It counts as functional, cell-based. Particulars: SW-620, 72 h. In short, it runs like this:
as §1

In assay [2] the test system is NCI-H460. Put plainly: Antiproliferative activity against human H460 cells after 72 hrs by MTT assay. It counts as functional, cell-based. The settings on record: NCI-H460, 72 h. In short, it runs like this: as §1
For another assay, the system named is HEp-2. Put plainly: Antiproliferative activity against human Hep2 cells after 72 hrs by MTT assay. It counts as functional, cell-based. The settings on record: HEp-2, 72 h. In short, it runs like this: as §1
The test system of assay [3] is NCI-H460. Put plainly: Induction of apoptosis in human H460 cells assessed as late apoptotic cells after 48 hrs using annexin V staining by FACS. It counts as functional, cell-based. The method, boiled down: (§2)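 H 460 cells seeded at 2 × 10⁵/well and exposed for 48 h (5, 10 or 50 µM) against a vehicle control. Floating and attached cells were pooled and washed in binding buffer (10 mM HEPES, 140 mM NaCl, 2.5 mM CaCl2, pH 7.4). They were stained 20 min with annexin V Alexa Fluor 488 and 1 µg/mL 7-AAD, then read by flow cytometry. Quadrants: viable, early apoptotic, late apoptotic.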
In general terms: A flow cytometer gives signals particle by particle.

In assay [4] the test system is NCI-H460. Put plainly: Cell cycle arrest in human H460 cells assessed as reduction of percentage of cells in S phase at 5 to 50 uM after 24 hrs using propidium iodide staining by FACS. It counts as functional, cell-based. In short, it runs like this: (§3)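 H 460 cells seeded at 2 × 10⁵/well and treated after overnight incubation with 5, 10 or 50 µM for 24 or 48 h. Attached and floating cells were pooled, fixed in 70% ethanol, treated with 0.2 µg/µL RNase A (37 °C, 15 min) and stained with 50 µg/mL propidium iodide. Flow cytometry counted 20000 events, in duplicate across two independent experiments.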

Assay [5] has as its system NCI-H460. Put plainly: Induction of apoptosis in human H460 cells assessed as viable cells at 10 uM after 48 hrs using annexin V staining by FACS. It counts as functional. Particulars: NCI-H460, 48 h, read-out: Activity. The method, boiled down:
as §2

Assay [6] relates to NCI-H460. Put plainly: Induction of apoptosis in human H460 cells assessed as late apoptotic cells at 10 uM after 48 hrs using annexin V staining by FACS. It counts as functional. The method, boiled down:
as §2

For assay [7], the system named is NCI-H460. Put plainly: Induction of apoptosis in human H460 cells assessed as early apoptotic cells at 10 uM after 48 hrs using annexin V staining by FACS. It counts as functional. The method, boiled down:
as §2

Assay [8] has as its system NCI-H460. Put plainly: Induction of apoptosis in human H460 cells assessed as early apoptotic cells after 48 hrs using annexin V staining by FACS. It counts as functional, cell-based. In short, it runs like this: as §2
Assay [9] has as its system NCI-H460. Put plainly: Induction of apoptosis in human H460 cells assessed as viable cells after 48 hrs using annexin V staining by FACS. It counts as functional, cell-based. The method, boiled down: as §2
The test system of assay [10] is NCI-H460. Put plainly: Cell cycle arrest in human H460 cells assessed as reduction of percentage of cells in S phase at 5 to 50 uM after 48 hrs using propidium iodide staining by FACS. It counts as functional, cell-based. In short, it runs like this:
as §3

Assay [11] concerns NCI-H460. Put plainly: Cell cycle arrest in human H460 cells assessed as increase in percentage of cells in sub-G1 phase at 5 to 50 uM after 24 hrs using propidium iodide staining by FACS. It counts as functional, cell-based. The method, boiled down:
as §3

For assay [12], the system named is NCI-H460. Put plainly: Cell cycle arrest in human H460 cells assessed as increase in percentage of cells in sub-G1 phase at 5 to 50 uM after 48 hrs using propidium iodide staining by FACS. It counts as functional, cell-based. In short, it runs like this: as §3

Take `Cc1cccnc1Nc1nc2ccc(C(=N)NC(C)C)cc2s1`: the IC50 in the assay on MIA PaCa-2 amounted to 3 µM; in assay [1], 14 µM; in the assay on MCF7, 2 µM; in the assay on HeLa, 5 µM; in the assay with SW-620 it was 5 µM; with NCI-H460 [2], 2 µM.

With `Cc1cccnc1Nc1nc2ccc(C3=NCCN3)cc2s1`, the IC50 stood at 3 µM with MIA PaCa-2; 2 µM with MCF7; 3 µM in the assay with HeLa; 2 µM in the assay on SW-620; 2 µM in the assay with NCI-H460 [2].

On to `N#Cc1ccc2nc(Nc3ccc(Cl)cn3)sc2c1`, for which the half-inhibitory concentration (IC50) in the assay with MIA PaCa-2 was 6 µM; in assay [1], > 10 µM; in the assay on MCF7 it was 10 µM; in the assay on HeLa, > 10 µM; in the assay on HEp-2, > 10 µM; with SW-620 it was ≥ 10 µM.

`CC(C)NC(=N)c1ccc2nc(Nc3ncccn3)sc2c1`: the IC50 worked out at 11 µM in the assay with MIA PaCa-2; 75 µM in assay [1]; 13 µM in the assay on MCF7; 7 µM in the assay on HeLa; 15 µM in the assay on SW-620; 5 µM in the assay with NCI-H460 [2].

As to `Cc1ccnc(Nc2nc3ccc(C#N)cc3s2)c1`, the IC50 with MIA PaCa-2 was 4 µM; in [1], ≥ 10 µM; with MCF7 it was > 10 µM; in the assay on HeLa it was 3 µM; in the assay on HEp-2 it was 7 µM; in the assay on SW-620, 4 µM.

With `CC(C)NC(=N)c1ccc2nc(NC(=O)c3ccccc3Cl)sc2c1`, the IC50 in the assay on MIA PaCa-2 came out at 45 µM; in assay [1] it was 61 µM; with MCF7, 16 µM; in the assay with HeLa, 23 µM; in the assay on SW-620, 45 µM; in the assay with NCI-H460 [2], 59 µM.

Take `c1cnc(Nc2nc3ccc(C4=NCCN4)cc3s2)nc1`: the IC50 with MIA PaCa-2 turned out to be 1.8 µM; in [1], 1.7 µM; with MCF7, 1.7 µM; in the assay on HeLa, 1.4 µM; in the assay on SW-620 it was 1.7 µM; in the assay on NCI-H460 [2], 1.6 µM.

Turning to `Cc1cccc(Nc2nc3ccc(C#N)cc3s2)n1`, the IC50 was 6 µM with MIA PaCa-2; > 10 µM in assay [1]; 8 µM with MCF7; 8 µM in the assay on HeLa; > 10 µM with HEp-2; 4 µM in the assay on SW-620.

In the case of `CC(C)NC(=N)c1ccc(C(=O)Nc2nc3ccccc3s2)cc1`, the IC50 in the assay on MIA PaCa-2 is 17 µM; in assay [1], 16 µM; in the assay with MCF7, 13 µM; with HeLa it was 9 µM; with SW-620 it was 17 µM; with NCI-H460 [2], 16 µM.

Consider `Cc1ccc(Nc2nc3ccc(C#N)cc3s2)nc1`, for which the IC50 was 5 µM in the assay with MIA PaCa-2; 4 µM in [1]; > 10 µM in the assay with MCF7; 9 µM in the assay on HeLa; > 10 µM with HEp-2; > 10 µM in the assay with SW-620.

As to `Clc1ccc(Nc2nc3ccc(C4=NCCN4)cc3s2)nc1`, the IC50 in the assay with MIA PaCa-2 came out at 1.6 µM; in assay [1] it was 1 µM; with MCF7, 1.4 µM; in the assay with HeLa it was 1 µM; with SW-620, 1.3 µM; in the assay on NCI-H460 [2], 1.5 µM.

With `N#Cc1ccc(Nc2nc3ccc(C#N)cc3s2)cc1`, the IC50 (in the assay with MIA PaCa-2; in assay [1]; with MCF7; in the assay on HeLa; in the assay on HEp-2; in the assay with SW-620) was > 10 µM in each case.

Turning to `CC(C)NC(=N)c1ccc(Nc2nc3ccc(C(=N)NC(C)C)cc3s2)cc1`, the IC50 is 30 µM in the assay with MIA PaCa-2; 92 µM in assay [1]; 6 µM in the assay with MCF7; 18 µM in the assay on HeLa; 18 µM in the assay on SW-620; 16 µM with NCI-H460 [2].

Regarding `CC(C)NC(=N)c1ccc2nc(NC(=O)c3ccccc3)sc2c1`, the IC50 was 38 µM in the assay with MIA PaCa-2; > 100 µM in assay [1]; 22 µM in the assay on MCF7; 16 µM in the assay with HeLa; 30 µM with SW-620; 15 µM in the assay with NCI-H460 [2].

Take `Cc1ccc(Nc2nc3ccc(C4=NCCN4)cc3s2)nc1.Cl.Cl`: the Activity entry in the assay with NCI-H460 [3] is “Dose-dependent effect”; in the assay with NCI-H460 [6], 2.3%; with NCI-H460 [7] it was 6.98%; in the assay with NCI-H460 [8] it was “Dose-dependent effect”; in the assay on NCI-H460 [9], “Dose-dependent effect”. Further, the result in the assay with NCI-H460 [4] and with NCI-H460 [10] was Active. The viability at 10 µM in the assay with NCI-H460 [5] came out at 89%. Besides, the IC50 in the assay with MIA PaCa-2 was 2 µM; in assay [1], 6 µM; with MCF7 it was 2 µM; in the assay on HeLa it was 2 µM; in the assay on SW-620, 1 µM; with NCI-H460 [2], 2 µM.

As for `Cc1ccnc(Nc2nc3ccc(C(=N)NC(C)C)cc3s2)c1`, the IC50 in the assay on MIA PaCa-2 came to 3 µM; in assay [1], 12.5 µM; in the assay on MCF7, 2 µM; in the assay with HeLa, 4 µM; in the assay with SW-620, 3 µM; with NCI-H460 [2], 2 µM.

Regarding `N#Cc1ccc2nc(Nc3ncccn3)sc2c1`, the IC50 with MIA PaCa-2 was 3 µM; in assay [1], ≥ 10 µM; in the assay with MCF7, 7 µM; in the assay on HeLa it was 5 µM; in the assay with HEp-2, 5 µM; in the assay on SW-620, 9 µM.

Consider `CC(C)NC(=N)c1ccc2nc(NC(=O)c3ccc(F)cc3)sc2c1`, for which the IC50 was 32 µM in the assay on MIA PaCa-2; > 100 µM in assay [1]; 13 µM in the assay on MCF7; 13 µM with HeLa; 35 µM in the assay with SW-620; 22 µM in the assay on NCI-H460 [2].

Turning to `CC(C)NC(=N)c1ccc2nc(Nc3ccc(Cl)cn3)sc2c1`, the IC50 is 12 µM in the assay with MIA PaCa-2; 17 µM in [1]; 5 µM with MCF7; 9 µM with HeLa; 13 µM in the assay on SW-620; 15 µM in the assay with NCI-H460 [2].

For `Cc1cccnc1Nc1nc2ccc(C#N)cc2s1`, the IC50 in the assay on MIA PaCa-2 is 3 µM; in assay [1], 2.3 µM; in the assay with MCF7, > 10 µM; in the assay on HeLa, > 10 µM; in the assay on HEp-2, > 10 µM; in the assay on SW-620 it was 3 µM.

As to `Cc1cccc(Nc2nc3ccc(C4=NCCN4)cc3s2)n1.Cl.Cl`, the Activity result with NCI-H460 [3] is “Dose-dependent effect”; in the assay on NCI-H460 [6], 5.58%; in the assay with NCI-H460 [7], 24.05%; with NCI-H460 [8], “Dose-dependent effect”; in the assay on NCI-H460 [9] it was “Dose-dependent effect”. In addition, the result in the assay on NCI-H460 [4], with NCI-H460 [11], in the assay on NCI-H460 [12] and in the assay on NCI-H460 [10] was Active. In addition, the viability at 10 µM in the assay on NCI-H460 [5] is 67.7%. The IC50 (in the assay with MIA PaCa-2; in [1]; in the assay on MCF7; in the assay with HeLa; with SW-620; in the assay with NCI-H460 [2]) was 2 µM in each case.

The record behind these values is ChEMBL document CHEMBL1152814, “Novel cyano- and amidinobenzothiazole derivatives: synthesis, antitumor evaluation, and X-ray and quantitative structure-activity relationship (QSAR) analysis” (J Med Chem, 2009).
